# Source: ChEMBL document CHEMBL1145165, “Syntheses and biological activities of disaccharide daunorubicins” (J Med Chem, 2005)
# Structures can show the parent of a compound that is named as a salt.
# Key:
# K562 = assay: Cytotoxicity against K562 leukemia cell line done for 72 hr at 37 degree C with compound in MTS assay; format: functional, cell-based, Homo sapiens
# Outline: (§1)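 Cells (2000–10000) seeded in RPMI-1640 for 24 h, then exponentially growing cells exposed to a range of concentrations (0.001–5 μM) for 72 h at 37 °C, 5% CO2. MTS (2 mg/mL) mixed with PMS (25 μM) added directly; after 3 h at 37 °C formazan absorbance read at 490 nm. IC50 taken from dose-response curves of percent growth versus untreated control.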
# SW-620 = assay: Cytotoxicity against SW620 colon cancer cell line done for 72 h at 37 degree C with compound in MTS assay; format: functional, cell-based, Homo sapiens; outline: as §1
SMILES,"IC50 (K562; Homo sapiens, K562, 72 h) [nM]","IC50 (SW-620; Homo sapiens, SW-620, 72 h) [nM]",IC50 (K562; k562) [nM],IC50 (SW-620; sw-620) [nM]
COc1cccc2c1C(=O)c1c(O)c3c(c(O)c1C2=O)C[C@@](O)(C(C)=O)C[C@@H]3O[C@H]1C[C@H](N)[C@H](O)[C@H](C)O1 [DAUNORUBICIN HYDROCHLORIDE],15.6,8.6,–,–
COc1cccc2c1C(=O)c1c(O)c3c(c(O)c1C2=O)C[C@@](O)(C(C)=O)C[C@@H]3OC1CC(N)C(OC2CC(O)C(O)C(CO)O2)C(C)O1 (stereo partly drawn),1380,> 1000,–,–
COc1cccc2c1C(=O)c1c(O)c3c(c(O)c1C2=O)C[C@@](O)(C(C)=O)C[C@@H]3OC1CC(N)C(OC2CC(C)(O)C(O)C(C)O2)C(C)O1 (stereo in doubt; 4),–,–,1530,> 1000
COc1cccc2c1C(=O)c1c(O)c3c(c(O)c1C2=O)C[C@@](O)(C(C)=O)C[C@@H]3OC1CC(N)C(OC2CC(C)(OC)C(O)C(C)O2)C(C)O1 (stereo partly drawn),21,11.4,–,–
COc1cccc2c1C(=O)c1c(O)c3c(c(O)c1C2=O)C[C@@](O)(C(C)=O)C[C@@H]3OC1CC(N)C(OC2CC(OC)C(O)C(C)O2)C(C)O1 (stereo in doubt; 2),–,–,45.8,38.9
COc1cccc2c1C(=O)c1c(O)c3c(c(O)c1C2=O)C[C@@](O)(C(C)=O)C[C@@H]3OC1CC(N)C(OC2OC(C)C(O)C(O)C2O)C(C)O1 (stereo partly drawn),> 4000,> 1000,–,–
COc1cccc2c1C(=O)c1c(O)c3c(c(O)c1C2=O)C[C@@](O)(C(C)=O)C[C@@H]3OC1CC(N)C(OC2CC(OC)C(O)C(C)O2)C(C)O1 (stereo in doubt; 1),39.5,–,–,18.2
COc1cccc2c1C(=O)c1c(O)c3c(c(O)c1C2=O)C[C@@](O)(C(C)=O)C[C@@H]3OC1CC(N)C(OC2CC(N=[N+]=[N-])C(O)C(C)O2)C(C)O1 (stereo partly drawn),31.3,60.3,–,–
COc1cccc2c1C(=O)c1c(O)c3c(c(O)c1C2=O)C[C@@](O)(C(C)=O)C[C@@H]3OC1CC(N)C(OC2CC(C)(O)C(O)C(C)O2)C(C)O1 (stereo in doubt; 3),–,–,44.3,21.7
